How the values were obtained:
[1] = biological target: Human immunodeficiency virus type 1 reverse transcriptase (Human immunodeficiency virus 1) (UniProt Q72547); experiment: Inhibition of HIV-1 reverse transcriptase assessed as reduction in biotin-dUTP incorporation in to cDNA chain at 0.267 uM in presence of DIG-dUTP, biotin-dUTP and dTTP measured after 1 hr by ELISA relative to control
Procedure, shortened: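 ELISA for HIV-1 RT: enzyme with reconstituted template, DIG-dUTP, biotin-dUTP and dTTP in buffer ± inhibitor, 1 h at 37°C. Product captured on streptavidin-coated plate 2 h at 37°C, then anti-DIG-POD 1 h at 37°C, ABTS substrate, OD405. % inhibition calculated from OD with/without inhibitor and without RT.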

[2] = test system: Human immunodeficiency virus 1; experiment: Antiviral activity against HIV1 3B infected in human MT4 cells assessed as reduction in virus-induced cell death incubated for 5 days by MTT assay; format: functional, organism-based; settings: Human immunodeficiency virus 1, 3B, MT4, 120 h
Procedure, shortened: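 MT-4 cells (6×10^5 cells/mL) infected with HIV-1 at 100-300 CCID50; serial 5-fold compound dilutions added at infection, triplicate wells. After 5 days, viability was read by MTT at 540 and 690 nm, using the median absorbance of three wells. EC50 is the concentration giving 50% protection against virus cytopathic effect.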

[3] = test system: Human immunodeficiency virus 1; experiment: Antiviral activity against HIV1 RES056 infected in human MT4 cells assessed as reduction in virus-induced cell death incubated for 5 days by MTT assay; format: functional, organism-based; settings: Human immunodeficiency virus 1, RES056, MT4, 120 h
Procedure, shortened: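 MT-4 cells (6×10^5 cells/mL) infected with HIV-1 at 100-300 CCID50; serial 5-fold compound dilutions added at infection, triplicate wells. After 5 days, viability was read by MTT at 540 and 690 nm, using the median absorbance of three wells.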

[4] = Cytotoxicity against human MT4 cells assessed as reduction in cell viability after 5 days by MTT assay; format: cell-based; settings: time 5 day
Procedure, shortened: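 Mock-infected MT-4 cells (6×10^5 cells/mL) were run in parallel with serial 5-fold compound dilutions in triplicate wells. After 5 days, viability was read by MTT (540/690 nm) as the median of three wells. CC50 is the concentration reducing OD540 of the mock-infected control by 50%.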

[5] = Selectivity index, ratio of CC50 for cytotoxicity against human MT4 cells to EC50 for antiviral activity against HIV1 3B infected in human MT4 cells; format: toxicity, cell-based; settings: read-out: Ratio CC50/EC50
Procedure, shortened: (§1)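 SI computed as CC50 in mock-infected MT-4 cells divided by EC50 against the given HIV-1 strain, both from the 5-day MTT assay.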

[6] = Selectivity index, ratio of CC50 for cytotoxicity against human MT4 cells to EC50 for antiviral activity against HIV1 RES056 infected in human MT4 cells; format: toxicity, cell-based; settings: read-out: Ratio CC50/EC50; procedure, shortened: as §1

Row | Structure (SMILES) | inhibition [1] | EC50 [2] | EC50 [3] | CC50 at 120 h [4] | selectivity ratio [5] | selectivity ratio [6]
1 | Cc1cc(C#N)cc(C)c1Oc1nc(NCCc2cn(CC(=O)N3CCOCC3)nn2)nc2ccsc12 | 86.7% |  |  |  |  | 
2 | Cc1ccccc1Cn1cc(C(=O)N2CCC(Nc3nc(Oc4c(C)cc(C#N)cc4C)c4sccc4n3)CC2)nn1 | 75.8% |  |  |  |  | 
3 | Cc1cc(C#N)cc(C)c1Oc1nc(NC2CCN(Cc3cn(Cc4ccc(C#N)cc4)nn3)CC2)nc2ccsc12 |  | 209 nM | 18100 nM | 110000 nM | 525 | 6
4 | Cc1ccccc1Cn1cc(CN2CCC(Nc3nc(Oc4c(C)cc(C#N)cc4C)c4sccc4n3)CC2)nn1 | 44.8% |  |  |  |  | 
5 | Cc1cc(C#N)cc(C)c1Oc1nc(NC2CCN(Cc3cn(Cc4ccccc4C#N)nn3)CC2)nc2ccsc12 | 50.3% | 6.64 nM | 2910 nM | 16200 nM | 2440 | 6
6 | Cc1cc(C#N)cc(C)c1Oc1nc(NCCc2cn(Cc3ccc(S(N)(=O)=O)cc3)nn2)nc2ccsc12 | 72.4% |  |  |  |  | 
7 | Cc1cc(-c2cn(Cc3ccc(Cl)cc3)nn2)cc(C)c1Oc1nc(NC2CCN(Cc3ccc(S(N)(=O)=O)cc3)CC2)nc2ccsc12 | 70.8% | 31.3 nM | > 3400 nM | 3390 nM | 108 | < 1
8 | Cc1cc(-c2cn(CCc3ccsc3)nn2)cc(C)c1Oc1nc(NC2CCN(Cc3ccc(S(N)(=O)=O)cc3)CC2)nc2ccsc12 | 72.5% | 21.1 nM | 6190 nM | 11700 nM | 552 | 1.88
9 | Cc1cccc(Cn2cc(CCNc3nc(Oc4c(C)cc(C#N)cc4C)c4sccc4n3)nn2)c1 | 91.8% |  |  |  |  | 
10 | Cc1cc(C#N)cc(C)c1Oc1nc(NC2CCN(Cc3cn(Cc4ccc(C(N)=O)cc4)nn3)CC2)nc2ccsc12 | 66.6% | 3.28 nM | 481 nM | > 210000 nM | > 64100 | > 437
11 | Cc1ccc(Cn2cc(CN3CCC(Nc4nc(Oc5c(C)cc(C#N)cc5C)c5sccc5n4)CC3)nn2)cc1 | 46.1% | 7.26 nM | > 4720 nM | 4720 nM | 650 | < 1
12 | Cc1cc(C#N)cc(C)c1Oc1nc(NC2CCN(Cc3cn(CC(=O)Nc4ccc(S(C)(=O)=O)cc4)nn3)CC2)nc2ccsc12 | 60.1% | 6.66 nM | 1990 nM | 19800 nM | 2970 | 10
13 | Cc1cc(C#N)cc(C)c1Oc1nc(NC2CCN(Cc3cn(Cc4ccc(S(N)(=O)=O)cc4)nn3)CC2)nc2ccsc12 | 42% | 5.35 nM | 670 nM | 20700 nM | 3880 | 31
14 | O=C1Nc2ccc(Cl)cc2[C@@](C#CC2CC2)(C(F)(F)F)O1 [EFAVIRENZ] |  | 4.7 nM |  | > 6380 nM |  | 
15 | Cc1cc(C#N)cc(C)c1Oc1nc(Nc2ccc(C#N)cc2)nc(N)c1Br [ETRAVIRINE] | 32.7% | 5.1 nM |  | > 4590 nM | > 889 | > 101
16 | Cc1ccnc2c1NC(=O)c1cccnc1N2C1CC1 [NEVIRAPINE] |  | 163 nM | > 9510 nM | > 9510 nM | > 58 | 
17 | Cc1cc(C#N)cc(C)c1Oc1nc(NC2CCN(Cc3ccc(S(N)(=O)=O)cc3)CC2)nc2ccsc12 | 44% |  | 30.6 nM | > 227000 nM | > 159000 | > 7420
18 | Cc1cc(-c2cn(CC(=O)N3CCCC3)nn2)cc(C)c1Oc1nc(NC2CCN(Cc3ccc(S(N)(=O)=O)cc3)CC2)nc2ccsc12 | 74% | 25.8 nM | 6050 nM | 17600 nM | 682 | 3
19 | Cc1cc(C#N)cc(C)c1Oc1nc(NCCc2cn(Cc3ccccc3[N+](=O)[O-])nn2)nc2ccsc12 | 89.1% |  |  |  |  | 
20 | Cc1cc(C#N)cc(C)c1Oc1nc(NC2CCN(Cc3cn([C@H]4C[C@H](n5cc(C)c(=O)[nH]c5=O)O[C@@H]4CO)nn3)CC2)nc2ccsc12 | 57.1% | 82.9 nM | 10600 nM | 149000 nM | 1800 | 14
21 | Cc1cc(C#N)cc(C)c1Oc1nc(NCCc2cn(Cc3ccc(C(N)=O)cc3)nn2)nc2ccsc12 | 71.1% |  |  |  |  | 
22 | Cc1cc(C#N)cc(C)c1Oc1nc(NC2CCN(Cc3cn(CC(=O)N4CCOCC4)nn3)CC2)nc2ccsc12 | 69.7% | 4.38 nM | 4460 nM | > 212000 nM | > 48500 | > 48
23 | Cc1cc(C#N)cc(C)c1Oc1nc(NC2CCN(Cc3cn(Cc4ccccc4[N+](=O)[O-])nn3)CC2)nc2ccsc12 | 51.9% | 6.12 nM | 1170 nM | 7660 nM | 1250 | 7
24 | Cc1cc(C#N)cc(C)c1Oc1nc(NC2CCN(C(=O)c3cn(CC(=O)Nc4ccccc4)nn3)CC2)nc2ccsc12 | 80.2% |  |  |  |  | 
25 | Cc1cc(C#N)cc(C)c1Oc1nc(NCCc2cn(Cc3ccccc3Cl)nn2)nc2ccsc12 | 75.6% |  |  |  |  | 
26 | Cc1cc(C#N)cc(C)c1Oc1nc(NC2CCN(C(=O)c3cn(CC(=O)N4CCOCC4)nn3)CC2)nc2ccsc12 | 71.8% |  |  |  |  | 

— ChEMBL document CHEMBL4680237, “In situ click chemistry-based rapid discovery of novel HIV-1 NNRTIs by exploiting the hydrophobic channel and tolerant regions of NNIBP” (Eur J Med Chem, 2020)
